Pf Dd2 growth: inhibitors of Plasmodium falciparum Dd2 growth; activity change, % at 10 µM; 94,000 tested, 2.3% active; P. falciparum Dd2 growth, SYBR Green, 72 h; active compounds read low; in the data active = activity change below about -80%; inconclusive = no clear call, values can overlap the other calls
IDH1 R132H inh: blocks human IDH1 R132H reductase activity; 70,000 tested, 0.18% active; inhibition, % at 10 µM; diaphorase/resazurin fluorescence, 60 min; O75874; in the data active = inhibition above about 34%; inconclusive = no clear call, values can overlap the other calls; inactive = below about 11%;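 note: 0% = DMSO and 100% = no enzyme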
Target sequence (O75874 whole entry R132H): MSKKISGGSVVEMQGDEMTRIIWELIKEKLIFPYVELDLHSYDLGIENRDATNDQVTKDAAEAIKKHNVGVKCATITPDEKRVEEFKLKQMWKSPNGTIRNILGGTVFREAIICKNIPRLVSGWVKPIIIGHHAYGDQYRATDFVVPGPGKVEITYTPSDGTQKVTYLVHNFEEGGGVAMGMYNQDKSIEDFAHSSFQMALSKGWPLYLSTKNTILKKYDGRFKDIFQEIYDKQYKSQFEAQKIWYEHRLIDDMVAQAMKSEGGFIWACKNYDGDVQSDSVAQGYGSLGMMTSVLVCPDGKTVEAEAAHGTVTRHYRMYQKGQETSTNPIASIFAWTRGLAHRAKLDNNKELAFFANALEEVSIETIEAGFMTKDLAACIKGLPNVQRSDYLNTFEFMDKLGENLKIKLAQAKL
GASC1 inh: KDM4C (human) demethylase inhibition | Q9H3R0 | 96,000 tested, 0.15% active | GST-KDM4C 2-372, H3K9me3 peptide, LANCE TR-FRET | inhibition, % at 12.5 µM;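 active = mean replicate inhibition above about 25%, with at least 55% of replicates also reaching it, limit read from the data, passing the limit was not always enough; inconclusive = only one of those two conditions met; inactive = neither condition met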
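System: N-terminal GST-fused human GASC-1 (KDM4C) fragment, residues 2-372; amount: enzyme final amount 10 nM; incubation: reaction 30 min RT, detection step 1 h RT; medium: HEPES buffer, pH 7.5, plus ascorbate; technique: LANCE TR-FRET, Eu antibody, ULight-streptavidin, EDTA, ex 340 nm, em 618/671 nm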
T cruzi growth-1: T. cruzi proliferation inhibition; inhibition, % at 8.34 µM; T. cruzi beta-gal in NIH3T3, GalScreen luminescence, 90 h; 77,000 tested, 5.9% active;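 active = mean inhibition above about 93%, with at least 55% of replicates each passing it, limit read from the data, passing the limit was not always enough; inconclusive = only one of those two conditions holds; inactive = neither condition holds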
T cruzi growth-2: inhibitors of T. cruzi proliferation; shares compounds with T cruzi growth-1; T. cruzi beta-gal in NIH3T3, GalScreen luminescence, 90 h; inhibition, % at 8.35 µM; 5,600 tested, 72% active; AID 651739;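 active = mean replicate inhibition above about 95% and at least 55% of replicates individually reaching it, limit read from the data; inconclusive = only one of the two criteria is met; inactive = neither criterion is met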
T cruzi growth-3: Trypanosoma cruzi proliferation inhibition; T. cruzi beta-gal in NIH3T3, GalScreen luminescence, 90 h; shares compounds with T cruzi growth-1; inhibition, % at 2.09 µM; 5,600 tested, 21% active;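 active = mean inhibition above about 95%, with at least 55% of replicates also reaching it, limit read from the data; inconclusive = meets just one of the two conditions; inactive = meets neither condition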;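 note: plate controls were neutral control median for no effect and positive control median for full effect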
3T3 cytotox: cytotoxicity in mouse NIH/3T3 fibroblasts | AID 651742 | cytotoxicity (signal decrease), % at 8.35 µM | 5,600 tested, 14% active | shares compounds with T cruzi growth-1 | NIH/3T3 viability, CellTiter-Glo ATP luminescence, 90 h;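 active = mean signal decrease across replicates above about 35% based on untreated-well scatter, with enough replicates individually passing, limit read from the data; inconclusive = no rule stated though some were filed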;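 note: 0% = median of neutral control wells and 100% = median of positive control wells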
NIH3T3 tox 2: kills mouse NIH/3T3 fibroblasts; shares compounds with T cruzi growth-1; NIH/3T3 viability, CellTiter-Glo ATP luminescence, 90 h; inhibition, % at 24.9 µM; 5,600 tested, 56% active; AID 651744;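 active = mean loss of cell viability signal at or above a set limit, and enough replicates individually reaching it; inconclusive = meets only the mean limit or only the replicate share; inactive = meets neither condition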;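 note: 0% = median of neutral control wells and 100% = median of positive control wells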
Starred values were filed as active, the others as inactive; ? = inconclusive; . = no result shown. The list is not random: actives were taken first. Their share in the collection is about 5.8%.

SMILES	Pf Dd2 growth	IDH1 R132H inh	GASC1 inh	T cruzi growth-1	T cruzi growth-2	T cruzi growth-3	3T3 cytotox	NIH3T3 tox 2
C[C@@H]1CN([C@H](C)CO)C(=O)c2cc(NS(=O)(=O)c3ccc(Cl)cc3)ccc2O[C@@H](C)CCCCO[C@@H]1CN(C)S(=O)(=O)c1ccc(F)cc1	-66	.	7	105*	104*	109*	-40	10
CCCNC(=O)N1[C@@H](CO)[C@@H](c2ccccc2)[C@@H]1CNC(=O)c1cccc(F)c1	-71	.	-2	122*	81	-9	6	40*
N#Cc1cccc(-c2ccc3c(c2)[C@@H]2[C@@H](CCN2S(=O)(=O)c2ccccc2F)[C@H](CO)N3)c1	23	.	-3	108*	106*	87	46*	92*
Cc1ccccc1S(=O)(=O)NCC[C@@H]1CC[C@@H](NC(=O)Nc2cccc(Cl)c2)[C@H](CO)O1	-33	0	-1	10	.	.	.	.
N#C[C@@H]1[C@H](c2ccc(C3=CCCCC3)cc2)[C@@H](CO)N1S(=O)(=O)c1cccc(F)c1	-4	.	0	98*	?	35	-15	104*
COc1ccc(C#Cc2ccc([C@@H]3[C@@H](CO)N4CCCCN(C(=O)Nc5ccc(F)cc5)C[C@H]34)cc2)cc1	-68	.	-1	116*	97*	120*	123*	105*
O=C(C[C@@H]1CC[C@@H]2[C@H](COC[C@@H](O)CN2Cc2ccccc2)O1)N[C@@H]1CCN(Cc2ccccc2)C1	-46	.	-1	?	?	80	-23	4
COC(=O)CCCCCCC(=O)N/N=C/c1ccc(OC)cc1	.	0	.	.	.	.	.	.
CC(C)(C)[S@@](=O)N1Cc2cc(C(=O)NC3CCC3)nc(-c3cccc(Br)c3)c2[C@H]1CCO	-77	.	-3	.	.	.	.	.
COc1ccc(S(=O)(=O)N2CCCCN3[C@@H](CO)[C@H](c4ccc(C#CC(C)C)cc4)[C@@H]3C2)cc1	-32	.	2	104*	98*	85	46*	104*
CCC(=O)N1CC[C@H]2[C@H](CO)Nc3ccc(-c4ccc(C(=O)N(C)C)cc4)cc3[C@H]21	11	.	-1	107*	104*	49	-22	-9
N#Cc1cccc(-c2ccc([C@H]3[C@@H](CO)N4CCCCN(C(=O)Nc5ccc(F)cc5)C[C@@H]34)cc2)c1	3	.	0	123*	109*	79	2	8
CN1C(=O)c2cc(NC(=O)Nc3ccc(Cl)cc3)ccc2OC[C@H]2O[C@@H](CC(=O)NCCN3CCCCC3)CC[C@@H]21	-21	.	0	-22	.	.	.	.
C[C@@H]1CCCCO[C@@H](CN(C)S(=O)(=O)c2ccc(Cl)cc2)[C@H](C)CN([C@H](C)CO)C(=O)c2cc(NC(=O)Nc3ccc4c(c3)OCO4)ccc2O1	-72	.	-1	106*	106*	112*	9	-6
CC1(C)CC(n2c(NCCO)nc3c(c2=O)C2(CCCCC2)Cc2ccccc2-3)CCO1 (stereo not given)	.	1	.	.	.	.	.	.
CCC(=O)N1CC[C@@H]2[C@H]1c1cc(-c3ccc(C(=O)N(C)C)cc3)ccc1N[C@@H]2CO	-4	.	1	105*	?	53	0	14
C[C@@H]1CN([C@H](C)CO)C(=O)c2cc(NC(=O)Nc3ccc(F)cc3)ccc2O[C@@H](C)CCCCO[C@H]1CN(C)C(=O)Nc1ccc(C(F)(F)F)cc1	-35	7	0	83	.	.	.	.
Cc1ccc(-c2ccc3c(c2)O[C@H](CN(C)C(=O)C2CCC2)[C@H](C)CN([C@H](C)CO)S3(=O)=O)cc1	-26	1	-1	87	.	.	.	.
CC(C)C#Cc1ccc2c(c1)O[C@@H](CN(C)Cc1cccnc1)[C@H](C)CN([C@H](C)CO)S2(=O)=O	-61	.	1	100*	99*	92	40*	106*
CCN(C[C@@H]1[C@@H](c2ccccc2)[C@H](CO)N1C(=O)C1CC1)C(=O)NC1CCCC1	11	.	1	97*	52	31	-1	26
C[C@H](CO)N1C[C@H](C)[C@H](CN(C)Cc2ccc(-c3ccccc3)cc2)Oc2cc(C#CC(C)(C)O)ccc2S1(=O)=O	-54	.	-2	122*	92	116*	51*	104*
CCCC#Cc1ccc2c(c1)O[C@@H](CN(C)C(=O)c1ccncc1)[C@H](C)CN([C@H](C)CO)S2(=O)=O	-23	0	-1	82	.	.	.	.
C[C@@H]1CN([C@@H](C)CO)S(=O)(=O)c2ccc(-c3ccncc3)cc2O[C@@H]1CN(C)C(=O)c1cccc(F)c1	-16	7	0	90	.	.	.	.
C[C@H](CO)N1C[C@H](C)[C@H](CN(C)S(=O)(=O)c2cccc(F)c2)Oc2ncc(C#Cc3ccc(F)cc3)cc2C1=O	-68	1	-3	80	.	.	.	.
CC(C)CC#Cc1ccc2c(c1)O[C@@H](CN(C)CC1CC1)[C@@H](C)CN([C@H](C)CO)S2(=O)=O	-48	-3	3	107*	105*	52	38*	103*
SMILES	Pf Dd2 growth	IDH1 R132H inh	GASC1 inh	T cruzi growth-1	T cruzi growth-2	T cruzi growth-3	3T3 cytotox	NIH3T3 tox 2
COCC(=O)N1[C@H](CO)[C@@H]2c3ccccc3N(C(=O)c3ccncc3)C[C@@H]21	11	.	1	-13	.	.	.	.
OC[C@H]1[C@@H](c2ccc(-c3ccc(F)cc3)cc2)[C@H]2CN(CCC(F)(F)F)CCCCN21	-50	.	-2	102*	103*	81	57*	105*
CCC(=O)N1CCCCN2[C@H](CO)[C@H](c3ccc(/C=C/c4ccccc4)cc3)[C@@H]2C1	20	.	-4	113*	108*	82	48*	45*
O=C(CC1CC1)N1CC(=O)N2[C@H](CO)[C@H](c3ccc(C#Cc4ccccc4)cc3)[C@H]2C1	-11	.	-1	.	.	.	.	.
O=C(C1CCOCC1)N1C[C@@H]2[C@H](c3ccccc31)[C@H](CO)N2C(=O)Cc1ccccc1	19	.	-3	8	.	.	.	.
CC(C)NC(=O)N(C)C[C@H]1Oc2ncc(C#CCC3CCCC3)cc2C(=O)N([C@H](C)CO)C[C@@H]1C	.	0	0	71	.	.	.	.
Cc1cccc(-c2ccc([C@@H]3[C@H]4CN(CCC(F)(F)F)CCCCN4[C@H]3CO)cc2)c1	-12	.	-2	99*	103*	85	41*	105*
CC=Cc1ccc2n(c1=O)C[C@H]1[C@H](CO)[C@@H](C(=O)NC3CCCC3)N(Cc3ccccc3)[C@@H]21 (mixture of isomers)	-22	.	3	43	.	.	.	.
CC(C)C#Cc1ccc2c(c1)O[C@H](CN(C)C(=O)c1cccc(F)c1)[C@@H](C)CN([C@@H](C)CO)S2(=O)=O	-52	0	-2	101*	103*	52	13	34*

Screening results: PubChem, Broad Institute
